What all share (format): functional
Test [1] has as its system Fusarium verticillioides. Briefly: Antimicrobial activity against Fusarium moniliforme MTCC 156 after 48 hrs by microdilution method. In short, it runs like this: (§1)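 The minimal inhibitory concentration was determined by dilution, alongside minimal bactericidal concentration for bacterial strains and minimal fungicidal concentration for fungal strains. Tests were run in six replicates, and the value is the mean of at least three determinations.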

In test [2] the test system is Fusarium oxysporum. Briefly: Antimicrobial activity against Fusarium oxysporum MTCC 284 after 48 hrs by microdilution method. In short, it runs like this: as §1
Background: Dilution methods test growth across graded concentrations, often in twofold steps.

The test system of test [3] is Aspergillus niger. Briefly: Antimicrobial activity against Aspergillus niger MTCC 281 after 48 hrs by microdilution method. A digest of the protocol: as §1
Test [4] deals with Aspergillus flavus. Description: Antimicrobial activity against Aspergillus flavus MTCC 873 after 48 hrs by microdilution method. In short, it runs like this: as §1
Test [5] relates to Klebsiella pneumoniae. Briefly: Antimicrobial activity against Klebsiella pneumoniae MTCC 3384 after 24 hrs by microdilution method. Particulars: MTCC 3384, 24 h. In short, it runs like this: as §1
In test [6] the test system is Escherichia coli. Briefly: Antimicrobial activity against Escherichia coli MTCC 724 after 24 hrs by microdilution method. To be noted: MTCC 724, 24 h. A digest of the protocol:
as §1

The subject of test [7] is Staphylococcus aureus. Briefly: Antimicrobial activity against Staphylococcus aureus MTCC 96 after 24 hrs by microdilution method. To be noted: MTCC 96, 24 h. A digest of the protocol: as §1
Test [8] concerns Bacillus cereus. Briefly: Antimicrobial activity against Bacillus cereus MTCC 8372 after 24 hrs by microdilution method. Particulars: MTCC 8372, 24 h. A digest of the protocol:
as §1

The test system of test [9] is Fusarium verticillioides. Briefly: Antimicrobial activity against Fusarium moniliforme MTCC 156 at 100 ug/ml after 48 hrs by disc diffusion method. In short, it runs like this:
(§2)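 Agar diffusion read-out is the diameter of the inhibition zone in mm. Each test was run in six replicates and reported as mean ± standard deviation, taken from at least three determinations.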
(Agar diffusion results depend on both activity and mobility in agar.)

For test [10], the system named is Fusarium verticillioides. Briefly: Antimicrobial activity against Fusarium moniliforme MTCC 156 at 50 ug/ml after 48 hrs by disc diffusion method. In short, it runs like this:
as §2

Test [11] has as its system Fusarium oxysporum. Briefly: Antimicrobial activity against Fusarium oxysporum MTCC 284 at 100 ug/ml after 48 hrs by disc diffusion method. A digest of the protocol: as §2
The test system of test [12] is Fusarium oxysporum. Briefly: Antimicrobial activity against Fusarium oxysporum MTCC 284 at 50 ug/ml after 48 hrs by disc diffusion method. In short, it runs like this: as §2
The test system of test [13] is Aspergillus niger. Briefly: Antimicrobial activity against Aspergillus niger MTCC 281 at 100 ug/ml after 48 hrs by disc diffusion method. In short, it runs like this: as §2
Test [14] relates to Aspergillus niger. Description: Antimicrobial activity against Aspergillus niger MTCC 281 at 50 ug/ml after 48 hrs by disc diffusion method. In short, it runs like this:
as §2

The subject of test [15] is Aspergillus flavus. Briefly: Antimicrobial activity against Aspergillus flavus MTCC 873 at 100 ug/ml after 48 hrs by disc diffusion method. In short, it runs like this:
as §2

Test [16] deals with Aspergillus flavus. Briefly: Antimicrobial activity against Aspergillus flavus MTCC 873 at 50 ug/ml after 48 hrs by disc diffusion method. A digest of the protocol:
as §2

In test [17] the test system is Klebsiella pneumoniae. Description: Antimicrobial activity against Klebsiella pneumoniae MTCC 3384 at 100 ug/ml after 24 hrs by disc diffusion method. Particulars: MTCC 3384, 24 h, read-out: DIZ. A digest of the protocol:
as §2

Test [18] concerns Escherichia coli. Description: Antimicrobial activity against Escherichia coli MTCC 724 at 100 ug/ml after 24 hrs by disc diffusion method. To be noted: MTCC 724, 24 h, read-out: DIZ. In short, it runs like this: as §2
Test [19] deals with Klebsiella pneumoniae. Description: Antimicrobial activity against Klebsiella pneumoniae MTCC 3384 at 50 ug/ml after 24 hrs by disc diffusion method. To be noted: MTCC 3384, 24 h, read-out: DIZ. A digest of the protocol:
as §2

Test [20] deals with Escherichia coli. Briefly: Antimicrobial activity against Escherichia coli MTCC 724 at 50 ug/ml after 24 hrs by disc diffusion method. Particulars: MTCC 724, 24 h, read-out: DIZ. A digest of the protocol:
as §2

In test [21] the test system is Staphylococcus aureus. Description: Antimicrobial activity against Staphylococcus aureus MTCC 96 at 100 ug/ml after 24 hrs by disc diffusion method. Particulars: MTCC 96, 24 h, read-out: DIZ. A digest of the protocol: as §2
Test [22] relates to Staphylococcus aureus. Description: Antimicrobial activity against Staphylococcus aureus MTCC 96 at 50 ug/ml after 24 hrs by disc diffusion method. To be noted: MTCC 96, 24 h, read-out: DIZ. A digest of the protocol: as §2
In test [23] the test system is Bacillus cereus. Briefly: Antimicrobial activity against Bacillus cereus MTCC 8372 at 100 ug/ml after 24 hrs by disc diffusion method. Particulars: MTCC 8372, 24 h, read-out: DIZ. In short, it runs like this: as §2
For test [24], the system named is Bacillus cereus. Briefly: Antimicrobial activity against Bacillus cereus MTCC 8372 at 50 ug/ml after 24 hrs by disc diffusion method. Particulars: MTCC 8372, 24 h, read-out: DIZ. A digest of the protocol: as §2

≈ marks a conversion by molar mass, not a printed value.

With `Cc1c(-c2nnc(-c3ccc([N+](=O)[O-])cc3)o2)c(-c2ccc([N+](=O)[O-])cc2)nn1-c1ccccc1`, the MFC came out at 290 µg/mL (≈ 619 µM) against Fusarium verticillioides [1] (MTCC 156, 48 h); 280 µg/mL (≈ 598 µM) against Fusarium oxysporum [2] (MTCC 284, 48 h); 275 µg/mL (≈ 587 µM) in the test with Aspergillus niger [3] (MTCC 281, 48 h); 275 µg/mL (≈ 587 µM) in the test with Aspergillus flavus [4] (MTCC 873, 48 h). Moreover, the MIC (usually the lowest concentration found to suppress growth) in the test on Fusarium verticillioides [1] (MTCC 156, 48 h) stood at 55 µg/mL (≈ 117 µM); in the test on Fusarium oxysporum [2] (MTCC 284, 48 h) it was 50 µg/mL (≈ 107 µM); against Aspergillus niger [3] (MTCC 281, 48 h) it was 45 µg/mL (≈ 96.1 µM); against Aspergillus flavus [4] (MTCC 873, 48 h), 40 µg/mL (≈ 85.4 µM); in the test with Klebsiella pneumoniae [5] it was 25 µg/mL (≈ 53.4 µM); against Escherichia coli [6], 25 µg/mL (≈ 53.4 µM). Also, the MIC against Staphylococcus aureus [7] and against Bacillus cereus [8] was 20 µg/mL (≈ 42.7 µM) each time. In addition, the MBC (in general, the smallest concentration meeting the test's criterion for killing) against Klebsiella pneumoniae [5] turned out to be 170 µg/mL (≈ 363 µM); with Escherichia coli [6], 175 µg/mL (≈ 374 µM); in the test with Staphylococcus aureus [7], 155 µg/mL (≈ 331 µM); with Bacillus cereus [8], 160 µg/mL (≈ 342 µM). Besides, the zone of inhibition at 100 µg/mL came out at 18 mm in the test with Fusarium verticillioides [9] (MTCC 156, 48 h, read-out: DIZ); 16 mm in the test with Fusarium oxysporum [11] (MTCC 284, 48 h, read-out: DIZ); 14 mm with Aspergillus niger [13] (MTCC 281, 48 h, read-out: DIZ); 11 mm with Aspergillus flavus [15] (MTCC 873, 48 h, read-out: DIZ); 16 mm in the test on Klebsiella pneumoniae [17]; 22 mm in the test with Escherichia coli [18]. Moreover, the zone of inhibition at 100 µg/mL in the test with Staphylococcus aureus [21] was found to be 20 mm; with Bacillus cereus [23], 22 mm. For the same compound, the zone of inhibition at 50 µg/mL in the test with Fusarium verticillioides [10] (MTCC 156, 48 h, read-out: DIZ) was 8 mm; with Fusarium oxysporum [12] (MTCC 284, 48 h, read-out: DIZ), 8 mm; in the test on Aspergillus niger [14] (MTCC 281, 48 h, read-out: DIZ), 6 mm; with Aspergillus flavus [16] (MTCC 873, 48 h, read-out: DIZ), 8 mm; with Klebsiella pneumoniae [19], 8 mm; in the test with Escherichia coli [20], 12 mm. The zone of inhibition at 50 µg/mL is 12 mm in the test on Staphylococcus aureus [22] and 14 mm with Bacillus cereus [24].
In the case of `CN(C)[C@@H]1C(O)=C(C(N)=O)C(=O)[C@@]2(O)C(O)=C3C(=O)c4c(O)cccc4[C@@](C)(O)[C@H]3C[C@@H]12` [TETRACYCLINE], the MBC in the test on Klebsiella pneumoniae [5], against Escherichia coli [6], against Staphylococcus aureus [7] and in the test with Bacillus cereus [8] was 120 µg/mL (≈ 270 µM) in each case. Moreover, the MIC against Klebsiella pneumoniae [5] was 8 µg/mL (≈ 18 µM); in the test on Escherichia coli [6], 12 µg/mL (≈ 27 µM); in the test with Staphylococcus aureus [7], 10 µg/mL (≈ 22.5 µM); in the test on Bacillus cereus [8] it was 4 µg/mL (≈ 9 µM). Further, the zone of inhibition at 100 µg/mL in the test with Klebsiella pneumoniae [17] stood at 20 mm; in the test with Escherichia coli [18], 30 mm; with Staphylococcus aureus [21] it was 20 mm; in the test with Bacillus cereus [23] it was 21 mm. The zone of inhibition at 50 µg/mL in the test with Klebsiella pneumoniae [19] came to 12 mm; with Escherichia coli [20] it was 18 mm; in the test on Staphylococcus aureus [22], 9 mm; with Bacillus cereus [24] it was 10 mm.
On to NYSTATIN, for which the MFC in the test on Fusarium verticillioides [1], in the test on Fusarium oxysporum [2], against Aspergillus niger [3] and in the test with Aspergillus flavus [4] was 100 µg/mL in each case. Besides, the MIC against Fusarium verticillioides [1] amounted to 12 µg/mL; against Fusarium oxysporum [2], 15 µg/mL; in the test with Aspergillus niger [3], 10 µg/mL; in the test with Aspergillus flavus [4], 8 µg/mL. In addition, the inhibition zone (IZ) with Fusarium verticillioides [9] was 28 mm; in the test on Fusarium verticillioides [10], 12 mm; in the test on Fusarium oxysporum [11], 30 mm; with Fusarium oxysporum [12], 16 mm; in the test with Aspergillus niger [13] it was 25 mm; with Aspergillus niger [14] it was 10 mm. For the same compound, the inhibition zone (IZ) in the test with Aspergillus flavus [15] was 20 mm; in the test with Aspergillus flavus [16], 16 mm.

For the origin of these results see ChEMBL document CHEMBL3098013, “Novel pyrazole integrated 1,3,4-oxadiazoles: synthesis, characterization and antimicrobial evaluation” (2014).
